Measurements: ChEMBL document CHEMBL4351018, “Novel phenanthridin-6(5H)-one derivatives as potent and selective BET bromodomain inhibitors: Rational design, synthesis and biological evaluation” (Eur J Med Chem, 2019)

Assays:
[1] = biological target: Bromodomain-containing protein 4 (Homo sapiens, UniProt O60885); assay: Inhibition of recombinant human His-tagged BRD4 bromodomain 1/2 (2 to 1362 residues) expressed in […] insect cells using biotinylated H4(1 to 21)K5/8/12/16Ac peptide as substrate preincubated for 30 mins followed by substrate addition and measured after 30 mins by Alpha screen assay
[2] = biological target: Bromodomain-containing protein 3 (Homo sapiens) (UniProt Q15059); assay: Binding affinity to BRD3 bromodomain 2 (unknown origin) at 20 uM by Alpha screen assay relative to control
[3] = biological target: Bromodomain-containing protein 2 (Homo sapiens) (UniProt P25440); assay: Binding affinity to BRD2 bromodomain 2 (unknown origin) at 20 uM by Alpha screen assay relative to control
[4] = biological target: Bromodomain testis-specific protein (Homo sapiens) (UniProt Q58F21); assay: Binding affinity to BRDT bromodomain 1 (unknown origin) at 20 uM by Alpha screen assay relative to control
[5] = biological target: Bromodomain testis-specific protein (Homo sapiens) (UniProt Q58F21); assay: Binding affinity to BRDT bromodomain 2 (unknown origin) at 20 uM by Alpha screen assay relative to control
PANC-1 = assay: Antiproliferative activity against human PANC1 cells incubated for 48 hrs by MTT assay; assay type: functional, cell-based; conditions: PANC-1, 48 h
Method in brief: (§1)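 Cells kept in DMEM or RPMI 1640 with 10% FBS at 37 °C, 5% CO2. MTT added for 4 h at 37 °C, formazan dissolved in DMSO, OD read at 570 nm. Survival % taken relative to blank and control wells. Triplicate runs; IC50 from curve fit.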

SGC-7901 = assay: Antiproliferative activity against human SGC7901 cells incubated for 48 hrs by MTT assay; assay type: functional, cell-based; conditions: SGC-7901, 48 h; method in brief: as §1
A549 [6] = assay: Inhibition of BET in human A549 cells assessed as downregulation of c-Myc protein expression level incubated for 48 hrs by western blot analysis; assay type: cell-based
Method in brief: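 A549 cells seeded at 400000 per well, grown overnight in 10% FBS medium, then given serially diluted compound for 48 h. c-Myc in lysates detected with a mouse monoclonal antibody; GAPDH used as loading control.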

A549 [7] = assay: Induction of apoptosis in human A549 cells assessed as late apoptotic cells at 0.3 uM incubated for 48 hrs by annexin V-FITC/PI double staining based flow cytometric analysis (reference value: 0.039%); assay type: functional
A549 [8] = assay: Induction of apoptosis in human A549 cells assessed as viable cells at 1.0 uM incubated for 48 hrs by annexin V-FITC/PI double staining based flow cytometric analysis (reference value: 98.2%); assay type: functional; conditions: A549, 48 h, read-out: Activity
A549 [9] = assay: Induction of apoptosis in human A549 cells assessed as late apoptotic cells at 1.0 uM incubated for 48 hrs by annexin V-FITC/PI double staining based flow cytometric analysis (reference value: 0.039%); assay type: functional
A549 [10] = assay: Induction of apoptosis in human A549 cells assessed as necrotic cells at 1.0 uM incubated for 48 hrs by annexin V-FITC/PI double staining based flow cytometric analysis (reference value: 0%); assay type: functional
A549 [11] = assay: Induction of apoptosis in human A549 cells assessed as early apoptotic cells at 3.0 uM incubated for 48 hrs by annexin V-FITC/PI double staining based flow cytometric analysis (reference value: 1.76%); assay type: functional
A549 [12] = assay: Induction of apoptosis in human A549 cells assessed as late apoptotic cells at 3.0 uM incubated for 48 hrs by annexin V-FITC/PI double staining based flow cytometric analysis (reference value: 0.039%); assay type: functional
A549 [13] = assay: Induction of apoptosis in human A549 cells assessed as necrotic cells at 3.0 uM incubated for 48 hrs by annexin V-FITC/PI double staining based flow cytometric analysis (reference value: 0%); assay type: functional
A549 [14] = assay: Induction of apoptosis in human A549 cells assessed as viable cells at 5.0 uM incubated for 48 hrs by annexin V-FITC/PI double staining based flow cytometric analysis (reference value: 98.2%); assay type: functional; conditions: A549, 48 h, read-out: Activity
A549 [15] = assay: Induction of apoptosis in human A549 cells assessed as early apoptotic cells at 5.0 uM incubated for 48 hrs by annexin V-FITC/PI double staining based flow cytometric analysis (reference value: 1.76%); assay type: functional
A549 [16] = assay: Induction of apoptosis in human A549 cells assessed as necrotic cells at 5.0 uM incubated for 48 hrs by annexin V-FITC/PI double staining based flow cytometric analysis (reference value: 0%); assay type: functional
[17] = Metabolic stability in human liver microsomes assessed as half life at 1 uM measured for 0.025 to 2 hrs in presence of betaNADPH by LC-MS/MS analysis; assay type: ADME, Microsome
Method in brief: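 1 μM compound incubated at 37 °C with human liver microsomes (0.5 mg/mL), 1.7 mM β-NADPH and 3.3 mM MgCl2 in 0.1 M phosphate buffer pH 7.4, with DMSO below 0.1%. Remaining parent measured by LC-MS/MS; half-life from concentration-time regression.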

[18] = Half life in Sprague-Dawley rat at 2.5 mg/kg, iv measured for 0.083 to 24 hrs by LC-MS/MS analysis; assay type: ADME, organism-based; conditions: in vivo
[19] = Tmax in Sprague-Dawley rat at 2.5 mg/kg, iv measured for 0.083 to 24 hrs by LC-MS/MS analysis; assay type: ADME, organism-based; conditions: in vivo
[20] = MRT (0 to t) in Sprague-Dawley rat at 2.5 mg/kg, iv measured for 0.083 to 24 hrs by LC-MS/MS analysis; assay type: ADME, organism-based; conditions: in vivo
[21] = Tmax in Sprague-Dawley rat at 10 mg/kg, po measured for 0.083 to 24 hrs by LC-MS/MS analysis; assay type: ADME, organism-based; conditions: in vivo
[22] = Apparent clearance in Sprague-Dawley rat at 10 mg/kg, po measured for 0.083 to 24 hrs by LC-MS/MS analysis; assay type: ADME, organism-based; conditions: in vivo, read-out: CL(app) (converted)
A549 [23] = assay: Induction of cell cycle arrest in human A549 cells assessed as accumulation at […] phase at 1.0 uM incubated for 48 hrs by BrdU/PI staining based flow cytometric analysis; assay type: functional
Method in brief: (§2)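 Subconfluent A549 cells exposed 48 h to 0.3–5.0 μM with DMSO vehicle control. Pulse-labelled with 10 μM BrdU for 30 min at 37 °C before harvest. Fixed in 70% ethanol, denatured in 2 M HCl, neutralised, then stained with fluorescein anti-BrdU antibody and propidium iodide. Analysed by flow cytometry with 488 nm excitation.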

A549 [24] = assay: Induction of cell cycle arrest in human A549 cells assessed as accumulation at […] phase at 5.0 uM incubated for 48 hrs by BrdU/PI staining based flow cytometric analysis; assay type: functional; method in brief: as §2
A549 [25] = assay: Induction of cell cycle arrest in human A549 cells assessed as increase in accumulation at M phase incubated for 48 hrs by BrdU/PI staining based flow cytometric analysis; assay type: functional; method in brief: as §2

Sequence of Bromodomain-containing protein 3 (Homo sapiens) (Q15059 2-726 limits assumed): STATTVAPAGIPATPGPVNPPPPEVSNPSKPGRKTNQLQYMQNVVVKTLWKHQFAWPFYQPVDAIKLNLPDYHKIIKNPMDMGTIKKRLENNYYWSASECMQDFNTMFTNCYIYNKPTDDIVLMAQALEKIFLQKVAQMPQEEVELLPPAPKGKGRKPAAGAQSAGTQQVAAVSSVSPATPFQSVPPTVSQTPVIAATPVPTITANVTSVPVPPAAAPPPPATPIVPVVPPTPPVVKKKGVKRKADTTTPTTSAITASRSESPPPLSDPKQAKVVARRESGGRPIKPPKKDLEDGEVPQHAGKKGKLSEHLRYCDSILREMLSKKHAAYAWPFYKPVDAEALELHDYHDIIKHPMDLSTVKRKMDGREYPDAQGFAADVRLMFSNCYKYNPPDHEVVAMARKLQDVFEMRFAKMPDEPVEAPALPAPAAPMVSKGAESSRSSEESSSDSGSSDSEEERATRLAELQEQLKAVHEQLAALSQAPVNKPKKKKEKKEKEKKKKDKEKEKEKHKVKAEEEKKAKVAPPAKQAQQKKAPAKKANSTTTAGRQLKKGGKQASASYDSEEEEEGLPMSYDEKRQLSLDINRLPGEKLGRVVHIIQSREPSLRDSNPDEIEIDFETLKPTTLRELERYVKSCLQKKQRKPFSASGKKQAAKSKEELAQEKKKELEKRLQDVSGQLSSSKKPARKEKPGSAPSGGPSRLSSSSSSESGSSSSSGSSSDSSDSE
Sequence of Bromodomain-containing protein 2 (Homo sapiens) (P25440 whole entry, looked up): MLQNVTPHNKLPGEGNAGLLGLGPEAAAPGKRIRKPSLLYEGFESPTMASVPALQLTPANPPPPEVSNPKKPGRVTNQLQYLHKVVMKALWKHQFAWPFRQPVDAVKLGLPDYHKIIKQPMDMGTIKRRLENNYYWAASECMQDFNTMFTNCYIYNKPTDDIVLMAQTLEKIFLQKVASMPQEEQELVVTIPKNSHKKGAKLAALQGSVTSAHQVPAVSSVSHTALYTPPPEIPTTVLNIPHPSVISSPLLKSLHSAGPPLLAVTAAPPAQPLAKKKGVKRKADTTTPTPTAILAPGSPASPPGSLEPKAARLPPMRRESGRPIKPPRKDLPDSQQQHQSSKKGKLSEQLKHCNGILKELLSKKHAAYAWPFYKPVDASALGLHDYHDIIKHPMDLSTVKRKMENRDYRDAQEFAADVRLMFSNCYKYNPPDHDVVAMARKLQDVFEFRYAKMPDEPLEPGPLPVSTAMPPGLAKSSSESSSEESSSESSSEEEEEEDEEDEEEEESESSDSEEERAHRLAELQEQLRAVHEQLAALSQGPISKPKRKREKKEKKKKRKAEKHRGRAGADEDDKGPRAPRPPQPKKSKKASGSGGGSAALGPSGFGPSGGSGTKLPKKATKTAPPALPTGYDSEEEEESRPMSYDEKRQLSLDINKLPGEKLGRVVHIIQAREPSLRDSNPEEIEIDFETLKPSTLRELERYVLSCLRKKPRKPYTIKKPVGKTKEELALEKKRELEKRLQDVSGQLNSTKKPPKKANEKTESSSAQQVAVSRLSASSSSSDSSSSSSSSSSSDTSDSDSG

COc1ccc(Cl)cc1S(=O)(=O)Nc1ccc2[nH]c(=O)c3ccccc3c2c1
IC50 [1]: 0.24 µM | Activity [2]: > 70% | Activity [3]: > 70% | Activity [4]: > 70% | Activity [5]: > 70% | IC50 (PANC-1): 6.7 µM | IC50 (SGC-7901): 5.35 µM | inhibition (A549 [6]): Dose-dependent effect | Activity (A549 [7]): 2.63% | viability at 1 µM (A549 [8]): 46.1% | Activity (A549 [9]): 6.13% | Activity (A549 [10]): 0.044% | Activity (A549 [11]): 68.3% | Activity (A549 [12]): 7.11% | Activity (A549 [13]): 0% | viability at 5 µM (A549 [14]): 19.7% | Activity (A549 [15]): 72% | Activity (A549 [16]): 0.036% | half-life at 1 µM [17]: 4.17 h | half-life [18]: 10.4 h | Tmax [19]: 4.98 min | MRT last [20]: 7.93 h | Tmax [21]: 5.33 h | CL/F [22]: 303 mL/min/kg | Activity (A549 [23]): 70.3% | Activity (A549 [24]): 81.66% | Activity (A549 [25]): Dose-dependent effect
